Data on one compound can be found in ChEMBL document CHEMBL5705899 (Biochem J, 2014).

Assay [1] deals with Mitogen-activated protein kinase 1 (Homo sapiens) (UniProt P28482). The assay is described as follows: Inhibition of recombinant human N-terminal GST-tagged ERK2 (2 to 360 residues) expressed in Escherichia coli assessed as remaining activity at 1 uM using MBP as substrate incubated for 30 mins in presence of [gamma-33P]ATP by filter binding method relative to control.
Assay [2] concerns the target Tyrosine-protein kinase ZAP-70 (Homo sapiens) (UniProt P43403). The assay is described as follows: Inhibition of recombinant human N-terminal His6-tagged ZAP70 (1 to 619 residues) expressed in baculovirus infected Sf21 cells assessed as remaining activity at 1 uM using Poly(Glu,Tyr) as substrate incubated for 30 mins in presence of [gamma-33P]ATP by filter binding method relative to control.

The target in assay [3] is Insulin receptor (Homo sapiens) (UniProt P06213). The assay is described as follows: Inhibition of recombinant human N-terminal His6-tagged IR (1001 to 1382 residues) expressed in baculovirus infected Sf21 cells assessed as remaining activity at 1 uM using KKSRGDYMTMQIG as substrate incubated for 30 mins in presence of [gamma-33P]ATP by filter binding method relative to control.
Chain of Insulin receptor (Homo sapiens) (P06213 28-758 limits assumed): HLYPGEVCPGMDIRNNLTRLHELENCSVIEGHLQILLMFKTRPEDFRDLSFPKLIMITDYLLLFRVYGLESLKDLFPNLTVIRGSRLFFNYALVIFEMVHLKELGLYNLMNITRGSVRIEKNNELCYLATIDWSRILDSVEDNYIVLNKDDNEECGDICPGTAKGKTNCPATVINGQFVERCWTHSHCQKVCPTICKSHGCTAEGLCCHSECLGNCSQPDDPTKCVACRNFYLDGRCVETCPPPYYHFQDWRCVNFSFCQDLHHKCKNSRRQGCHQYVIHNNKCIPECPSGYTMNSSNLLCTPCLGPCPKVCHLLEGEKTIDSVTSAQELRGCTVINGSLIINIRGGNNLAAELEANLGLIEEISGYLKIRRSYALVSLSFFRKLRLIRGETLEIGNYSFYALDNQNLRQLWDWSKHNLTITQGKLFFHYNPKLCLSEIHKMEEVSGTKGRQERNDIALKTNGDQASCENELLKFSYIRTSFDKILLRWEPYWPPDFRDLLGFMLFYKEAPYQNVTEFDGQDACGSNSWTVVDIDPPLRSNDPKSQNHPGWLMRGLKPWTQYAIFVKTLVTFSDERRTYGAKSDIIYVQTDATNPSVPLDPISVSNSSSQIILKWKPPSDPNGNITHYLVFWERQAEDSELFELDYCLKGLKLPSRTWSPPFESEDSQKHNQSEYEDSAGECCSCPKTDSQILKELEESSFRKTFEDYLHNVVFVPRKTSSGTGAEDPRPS
Chain of Insulin receptor (Homo sapiens) (P06213 763-1382 limits assumed): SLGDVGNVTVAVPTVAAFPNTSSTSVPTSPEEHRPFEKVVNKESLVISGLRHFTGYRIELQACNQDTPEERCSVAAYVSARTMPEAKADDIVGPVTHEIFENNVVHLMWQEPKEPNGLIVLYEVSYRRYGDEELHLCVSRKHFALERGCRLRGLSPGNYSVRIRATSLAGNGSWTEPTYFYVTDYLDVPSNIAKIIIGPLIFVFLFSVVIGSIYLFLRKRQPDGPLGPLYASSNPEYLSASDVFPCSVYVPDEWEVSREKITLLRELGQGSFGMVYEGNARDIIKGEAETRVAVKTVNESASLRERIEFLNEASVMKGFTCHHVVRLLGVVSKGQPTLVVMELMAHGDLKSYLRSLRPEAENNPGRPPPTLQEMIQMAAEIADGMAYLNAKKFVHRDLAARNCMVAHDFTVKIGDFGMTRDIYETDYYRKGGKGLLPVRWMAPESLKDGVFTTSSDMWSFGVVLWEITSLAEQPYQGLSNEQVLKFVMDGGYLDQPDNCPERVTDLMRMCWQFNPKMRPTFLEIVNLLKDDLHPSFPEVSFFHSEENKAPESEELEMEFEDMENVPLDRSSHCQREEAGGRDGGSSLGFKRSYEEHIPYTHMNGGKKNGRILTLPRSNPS

For assay [4], the target named is Phosphorylase b kinase gamma catalytic chain, skeletal muscle/heart isoform (Homo sapiens) (UniProt Q16816). In words: Inhibition of recombinant human N-terminal GST-tagged PHKgamma1 (2 to 297 residues) expressed in Escherichia coli assessed as remaining activity at 1 uM using phosphorylase b peptide as substrate incubated for 30 mins in presence of [gamma-33P]ATP by filter binding method relative to control.
Chain of Phosphorylase b kinase gamma catalytic chain, skeletal muscle/heart isoform (Homo sapiens) (Q16816 whole entry, looked up, the tested form may be a part, canonical isoform): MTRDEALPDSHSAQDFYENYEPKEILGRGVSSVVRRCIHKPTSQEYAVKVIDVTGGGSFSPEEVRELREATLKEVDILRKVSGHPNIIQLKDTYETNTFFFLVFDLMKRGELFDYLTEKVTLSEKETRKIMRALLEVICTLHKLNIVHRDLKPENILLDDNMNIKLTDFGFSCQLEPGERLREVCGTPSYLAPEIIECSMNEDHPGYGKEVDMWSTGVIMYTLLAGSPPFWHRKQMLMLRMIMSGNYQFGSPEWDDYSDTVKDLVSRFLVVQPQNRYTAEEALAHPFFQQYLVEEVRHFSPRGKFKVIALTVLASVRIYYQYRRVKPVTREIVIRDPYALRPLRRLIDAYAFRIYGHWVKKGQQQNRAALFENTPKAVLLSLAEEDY

The target of assay [5] is Ephrin type-B receptor 1 (Homo sapiens) (UniProt P54762). In words: Inhibition of recombinant human N-terminal His6-tagged EPHB1 (565 to 984 residues) expressed in baculovirus infected Sf21 cells assessed as remaining activity at 1 uM using Poly (Glu,Tyr) as substrate incubated for 30 mins in presence of [gamma-33P]ATP by filter binding method relative to control.
Assay [6] concerns the target Tyrosine-protein kinase ABL1 (Homo sapiens) (UniProt P00519). The assay is described as follows: Inhibition of recombinant human N-terminal GST-tagged ABL (118 to 535 residues) expressed in Escherichia coli co-expressed with His-tagged YopH assessed as remaining activity at 1 uM using EAIYAAPFAKKK as substrate incubated for 30 mins in presence of [gamma-33P]ATP by filter binding method relative to control.

Assay [7] addresses Tyrosine-protein kinase Blk (Homo sapiens) (UniProt P51451). The assay is described as follows: Inhibition of human BLK at 1 uM using polyEY as substrate in presence of 33P-ATP by ProQinase assay.
Assay [8] has as its target Protein kinase C gamma type (Homo sapiens) (UniProt P05129). The assay is described as follows: Inhibition of human PKCgamma at 1 uM using 3xChocktide-PKC as substrate in presence of 33P-ATP by ProQinase assay.
Assay [9] has as its target MAP kinase-interacting serine/threonine-protein kinase 1 (Homo sapiens) (UniProt Q9BUB5). The assay is described as follows: Inhibition of human MKNK1 at 1 uM using RB-S6P as substrate in presence of 33P-ATP by ProQinase assay.
The target in assay [10] is Serine/threonine-protein kinase Chk2 (Homo sapiens) (UniProt O96017). In words: Inhibition of human CHK2 at 1 uM using bio-4xCHKT as substrate in presence of 33P-ATP by ProQinase assay.
Assay [11] has as its target NUAK family SNF1-like kinase 1 (Homo sapiens) (UniProt O60285). In words: Inhibition of human ARK5 at 1 uM using RBER-CHKtide as substrate in presence of 33P-ATP by ProQinase assay.
The target in assay [12] is Platelet-derived growth factor receptor alpha (Homo sapiens) (UniProt P16234). The assay is described as follows: Inhibition of human PDGFRalpha at 1 uM using Poly(Ala,Glu,Lys,Tyr) as substrate in presence of 33P-ATP by ProQinase assay.
The target of assay [13] is Ribosomal protein S6 kinase beta-2 (Homo sapiens) (UniProt Q9UBS0). In words: Inhibition of human S6K-beta at 1 uM using RBER-CHKtide as substrate in presence of 33P-ATP by ProQinase assay.
Chain of Ribosomal protein S6 kinase beta-2 (Homo sapiens) (Q9UBS0 whole entry): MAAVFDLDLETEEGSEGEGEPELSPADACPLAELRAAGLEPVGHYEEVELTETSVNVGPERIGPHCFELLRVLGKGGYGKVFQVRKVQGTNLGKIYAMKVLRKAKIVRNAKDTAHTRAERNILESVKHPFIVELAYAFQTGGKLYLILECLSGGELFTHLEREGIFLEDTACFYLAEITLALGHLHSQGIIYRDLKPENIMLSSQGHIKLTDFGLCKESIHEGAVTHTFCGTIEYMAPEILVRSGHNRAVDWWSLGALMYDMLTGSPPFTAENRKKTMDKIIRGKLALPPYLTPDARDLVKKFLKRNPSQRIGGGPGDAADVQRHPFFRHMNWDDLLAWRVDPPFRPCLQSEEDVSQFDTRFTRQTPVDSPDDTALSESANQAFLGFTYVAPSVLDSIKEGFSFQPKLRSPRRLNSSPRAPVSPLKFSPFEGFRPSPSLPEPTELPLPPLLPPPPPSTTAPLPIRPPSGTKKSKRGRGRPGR
The target of assay [14] is CDK3/Cyclin E (Homo sapiens) (UniProt P24864+Q00526). The assay is described as follows: Inhibition of human CDK3/CyclinE1 at 1 uM using RBER-CHKtide as substrate in presence of 33P-ATP by ProQinase assay. The format is protein-complex assay.
In assay [15] the target is Aurora kinase A (Homo sapiens) (UniProt O14965). The assay is described as follows: Inhibition of human AuroraA at 1 uM using bio-4xCHKT as substrate in presence of 33P-ATP by ProQinase assay.
Chain of Aurora kinase A (Homo sapiens) (O14965 whole entry): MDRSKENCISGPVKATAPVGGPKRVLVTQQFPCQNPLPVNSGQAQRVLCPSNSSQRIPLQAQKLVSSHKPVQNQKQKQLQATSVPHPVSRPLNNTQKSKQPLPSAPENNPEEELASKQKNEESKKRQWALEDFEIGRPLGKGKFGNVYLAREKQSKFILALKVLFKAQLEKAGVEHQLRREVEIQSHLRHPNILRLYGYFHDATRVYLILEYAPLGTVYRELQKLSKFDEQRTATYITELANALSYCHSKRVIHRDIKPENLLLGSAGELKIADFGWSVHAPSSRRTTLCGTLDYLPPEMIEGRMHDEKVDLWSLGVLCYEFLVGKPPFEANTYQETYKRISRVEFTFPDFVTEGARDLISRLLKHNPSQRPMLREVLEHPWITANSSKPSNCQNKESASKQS
Assay [16] concerns the target Mitogen-activated protein kinase kinase kinase 8 (Homo sapiens) (UniProt P41279). In words: Inhibition of human COT at 1 uM using RBER-CHKtide as substrate in presence of 33P-ATP by ProQinase assay.
The target in assay [17] is Serine/threonine-protein kinase MARK1 (Homo sapiens) (UniProt Q9P0L2). In words: Inhibition of human MARK1 at 1 uM using RBER-CHKtide as substrate in presence of 33P-ATP by ProQinase assay.
Assay [18] has as its target Interleukin-1 receptor-associated kinase 1 (Homo sapiens) (UniProt P51617). The assay is described as follows: Inhibition of human IRAK1 at 1 uM using RB-CTF as substrate in presence of 33P-ATP by ProQinase assay.
For assay [19], the target named is Serine/threonine-protein kinase pim-2 (Homo sapiens) (UniProt Q9P1W9). In words: Inhibition of human PIM2 at 1 uM using RBER-GSK3 as substrate in presence of 33P-ATP by ProQinase assay.
Assay [20] deals with Serine/threonine-protein kinase Nek7 (Homo sapiens) (UniProt Q8TDX7). In words: Inhibition of human NEK7 at 1 uM using casein as substrate in presence of 33P-ATP by ProQinase assay.
Chain of Serine/threonine-protein kinase Nek7 (Homo sapiens) (Q8TDX7 whole entry, looked up, canonical isoform): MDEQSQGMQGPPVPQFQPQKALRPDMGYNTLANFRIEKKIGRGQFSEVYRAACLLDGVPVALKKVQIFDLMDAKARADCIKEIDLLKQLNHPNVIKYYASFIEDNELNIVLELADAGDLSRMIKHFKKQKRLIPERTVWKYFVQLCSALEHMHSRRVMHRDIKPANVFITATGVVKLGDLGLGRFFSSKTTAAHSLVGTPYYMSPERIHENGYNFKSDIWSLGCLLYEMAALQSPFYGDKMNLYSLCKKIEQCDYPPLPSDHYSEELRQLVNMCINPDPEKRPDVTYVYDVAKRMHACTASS
The target of assay [21] is Phosphatidylinositol 4,5-bisphosphate 3-kinase catalytic subunit delta isoform (Homo sapiens, UniProt O00329). The assay is described as follows: Inhibition of PI3Kdelta (unknown origin) using PtdIns(4,5)P2 as substrate preincubated for 20 mins followed by substrate addition and measured after 80 mins by Kinase-Glo assay. A general note: Kinase-Glo reads ATP consumption through a luciferase reaction.
Chain of Phosphatidylinositol 4,5-bisphosphate 3-kinase catalytic subunit delta isoform (O00329 whole entry, canonical isoform): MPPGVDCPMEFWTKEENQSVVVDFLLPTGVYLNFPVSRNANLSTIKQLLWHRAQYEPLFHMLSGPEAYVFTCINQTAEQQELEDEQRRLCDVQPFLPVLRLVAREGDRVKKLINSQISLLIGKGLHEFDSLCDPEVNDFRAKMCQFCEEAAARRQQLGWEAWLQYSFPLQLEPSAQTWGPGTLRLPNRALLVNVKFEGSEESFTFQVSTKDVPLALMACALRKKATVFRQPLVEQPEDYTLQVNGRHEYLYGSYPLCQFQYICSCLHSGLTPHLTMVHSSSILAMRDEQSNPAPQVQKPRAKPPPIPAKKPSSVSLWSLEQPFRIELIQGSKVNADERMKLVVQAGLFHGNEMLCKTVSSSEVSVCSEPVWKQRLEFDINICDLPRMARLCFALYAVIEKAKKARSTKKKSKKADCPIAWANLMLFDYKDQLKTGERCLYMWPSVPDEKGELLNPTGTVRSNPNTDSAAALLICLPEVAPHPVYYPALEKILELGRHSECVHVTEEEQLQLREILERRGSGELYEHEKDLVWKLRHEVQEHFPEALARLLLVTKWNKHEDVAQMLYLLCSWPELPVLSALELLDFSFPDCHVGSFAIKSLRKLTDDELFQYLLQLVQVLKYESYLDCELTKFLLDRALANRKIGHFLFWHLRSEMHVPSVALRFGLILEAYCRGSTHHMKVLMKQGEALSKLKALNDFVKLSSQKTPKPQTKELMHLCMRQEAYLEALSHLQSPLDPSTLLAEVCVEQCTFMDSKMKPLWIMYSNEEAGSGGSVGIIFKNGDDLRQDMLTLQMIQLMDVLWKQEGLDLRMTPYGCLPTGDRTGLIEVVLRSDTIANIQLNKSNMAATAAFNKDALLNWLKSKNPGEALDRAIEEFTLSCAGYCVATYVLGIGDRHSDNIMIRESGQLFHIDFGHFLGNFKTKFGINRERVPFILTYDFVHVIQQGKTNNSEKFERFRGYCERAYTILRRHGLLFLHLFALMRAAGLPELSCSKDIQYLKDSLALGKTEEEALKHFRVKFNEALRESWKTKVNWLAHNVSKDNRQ

Assay [22] has as its target Phosphatidylinositol 4-phosphate 3-kinase C2 domain-containing subunit beta (Homo sapiens, UniProt O00750). The assay is described as follows: Inhibition of human PIK3C2B using PIP2/PS as substrate by ADP-Glo assay. (In ADP-Glo the light output rises with the ADP produced.)
For assay [23], the target named is Phosphatidylinositol 4-kinase type 2-alpha (Homo sapiens, UniProt Q9BTU6). In words: Inhibition of human PI4K2A using PI/PS as substrate by ADP-Glo assay.
The next assay has as its system U2OS. In words: Inhibition of PI3K in human U2OS cells expressing FLAG-tagged SGK3 assessed as reduction in PRAS40 phosphorylation at T246 residues at 0.01 to 1 uM 1 hr by immunoblot analysis. The format is cell-based. Conditions: dose 0.01-1 µM. The essentials: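 Flp-In T-REx U2OS cells were grown in McCoy medium with 10% FBS. Expression of C-terminally FLAG-tagged full-length SGK3 was induced with 0.01 mg/ml doxycycline for 24 h. Cells were treated with inhibitor for 1 h and lysed in phosphatase-inhibitor buffer. Lysates were cleared at 16000 g for 10 min at 4°C, protein was measured by Bradford, and phosphorylation was read by immunoblot with ECL detection.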
Background: In western blotting, separated proteins are transferred to a membrane and probed.

The source made the active and inactive calls. No cut-off for these calls is given here.

Chain of Mitogen-activated protein kinase 1 (Homo sapiens) (P28482 whole entry, the tested form may be a part): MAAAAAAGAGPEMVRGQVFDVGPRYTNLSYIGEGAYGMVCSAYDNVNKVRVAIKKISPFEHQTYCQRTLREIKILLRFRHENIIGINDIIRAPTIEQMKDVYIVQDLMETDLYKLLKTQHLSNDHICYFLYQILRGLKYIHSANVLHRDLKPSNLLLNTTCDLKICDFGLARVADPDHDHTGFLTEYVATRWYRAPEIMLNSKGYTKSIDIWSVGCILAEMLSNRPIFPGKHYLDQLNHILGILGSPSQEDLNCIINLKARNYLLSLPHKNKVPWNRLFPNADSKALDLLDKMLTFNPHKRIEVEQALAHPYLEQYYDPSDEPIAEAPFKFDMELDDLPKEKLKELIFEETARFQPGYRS

Broadly, the IC50 is the point on the concentration scale where inhibition reaches its midpoint. Read a low IC50 as greater potency. As to `CC(C)(O)CNc1ncc(-c2ccnc(Nc3ccnc(Cl)c3)n2)c(CC2CC2)n1`, the Activity in [1] stood at 116%; in assay [2], 110%; in [3], 109%; in [4] it was 105%; in assay [5], 99%; in assay [6] it was 87%. Further, the inhibition result in assay [7], in assay [8], in assay [9], in assay [10], in [11] and in assay [12] was “inactive” each time. Moreover, the inhibition entry in assay [13], in assay [14], in assay [15], in [16], in assay [17] and in [18] was “inactive” each time. The inhibition entry (in assay [19]; in assay [20]; in the assay with U2OS) was “inactive” throughout. The values for the concentration for half-maximal inhibition (IC50) in assay [21], in [22] and in assay [23] were 1.9 µM, more than 10 µM and more than 10 µM, respectively.
